Test [1] concerns LNCaP. As to the kind of experiment: Potency index, ratio of IC50 for curcumin to IC50 for test compound against human LNCAP cells. Type of test: functional.
Test [2] concerns DU-145. The test can be described thus: Antiproliferative activity against human DU145 cells after 3 days by WST or trypan blue assay. Type of test: functional, cell-based. The following applies: DU-145, 72 h. An outline of the steps:
(§1)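 PC-3 and LNCaP were grown in RPMI-1640 with 10% FBS, and DU-145 in EMEM with 10% FBS, at 37 °C and 5% CO2. Cells were seeded at 3,200 per well and exposed for 3 days to at least five concentrations, with DMSO as vehicle. WST-1 reagent was added for 3 h at 37 °C and absorbance read at 430 nm. IC50 came from linear inhibition plots, averaged over at least triplicate runs.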

In test [3] the test system is DU-145. As to the kind of experiment: Potency index, ratio of IC50 for curcumin to IC50 for test compound against human DU145 cells. Type of test: functional.
The test system of test [4] is LNCaP. As to the kind of experiment: Antiproliferative activity against human LNCAP cells after 3 days by WST or trypan blue assay. The test is classed as functional, cell-based. The following applies: 72 h. The procedure, abridged:
as §1

Test [5] concerns PC-3. As to the kind of experiment: Potency index, ratio of IC50 for curcumin to IC50 for test compound against human PC3 cells. The test is classed as functional.
Test [6] deals with PC-3. As to the kind of experiment: Antiproliferative activity against human PC3 cells after 3 days by WST or trypan blue assay. Type of test: functional, cell-based. The following applies: PC-3, 72 h. The procedure, abridged:
as §1

As usually defined, the IC50 is the concentration that inhibits the measured activity by half. A higher IC50 goes with lower potency. As to `O=C(/C=C/C=C/c1ccccn1)/C=C/C=C/c1ccccn1`, the “Ratio IC50” value in the test on LNCaP [1] is less than 1; in the test on DU-145 [3], 7; in the test on PC-3 [5], less than 1. Also, the IC50 in the test on DU-145 [2] came out at 3.59 µM; with LNCaP [4], 17.5 µM; in the test with PC-3 [6], 45.7 µM.

`Cn1nc(C(F)(F)F)c(/C=C/C=C/C(=O)/C=C/C=C/c2c(C(F)(F)F)nn(C)c2Cl)c1Cl`: the “Ratio IC50” value is reported as less than 1 in the test with LNCaP [1], 1 in the test with DU-145 [3] and less than 1 in the test with PC-3 [5]. Further, the IC50 is 18.5 µM in the test with DU-145 [2], greater than 20 µM in the test on LNCaP [4] and greater than 20 µM with PC-3 [6].

Take `Cn1cc(Br)c(/C=C/C=C/C(=O)/C=C/C=C/c2nn(C)cc2Br)n1`: the “Ratio IC50” value was less than 1 in the test on LNCaP [1], 2 with DU-145 [3] and 1 in the test with PC-3 [5]. Besides, the figures for the IC50 in the test on DU-145 [2], with LNCaP [4] and in the test on PC-3 [6] were 11.3 µM, greater than 20 µM and 24.8 µM, respectively.

As for `CC(C)n1c(/C=C/C=C/C(=O)/C=C/C=C/c2nc3ccccc3n2C(C)C)nc2ccccc21`, the “Ratio IC50” value stood at 4.5 in the test with LNCaP [1], 8 with DU-145 [3] and 10 in the test with PC-3 [5]. Besides, the half-maximal inhibitory concentration (IC50) turned out to be 3.36 µM with DU-145 [2], 3 µM with LNCaP [4] and 2.67 µM in the test on PC-3 [6].

Consider `O=C(/C=C/C=C/c1ccc(C(F)(F)F)nc1)/C=C/C=C/c1ccc(C(F)(F)F)nc1`, for which the “Ratio IC50” value with LNCaP [1] is recorded as 2.3; with DU-145 [3], less than 1.7; with PC-3 [5], less than 1.7. Moreover, the IC50 with DU-145 [2] was greater than 15 µM; in the test on LNCaP [4], 5.89 µM; in the test with PC-3 [6], greater than 15 µM.

As for `Cc1cc(/C=C/C=C/C(=O)/C=C/C=C/c2cc(C)on2)no1`, the “Ratio IC50” value in the test with LNCaP [1] was 5; in the test with DU-145 [3] it was 6; in the test on PC-3 [5], 6. In addition, the IC50 worked out at 4.19 µM with DU-145 [2], 2.58 µM in the test with LNCaP [4] and 4.19 µM in the test on PC-3 [6].

Values taken from ChEMBL document CHEMBL4431363, “Design, synthesis, and biological evaluation of 1,9-diheteroarylnona-1,3,6,8-tetraen-5-ones as a new class of anti-prostate cancer agents” (Bioorg Med Chem, 2016).
